Measured values published in PMC3442410 (Molecular Biology of the Cell, 2012).
Changes are numbered by the printed parent chain.

Tests used:
OSBP-S381A = target: T1, OSBP-S381A (Oryctolagus cuniculus, UniProt P16258, S381A); test: Specific binding of [3H]25OH by purified OSBP-S381A; parameters: species or system rabbit
T1 sequence (P16258 1-809 S381A): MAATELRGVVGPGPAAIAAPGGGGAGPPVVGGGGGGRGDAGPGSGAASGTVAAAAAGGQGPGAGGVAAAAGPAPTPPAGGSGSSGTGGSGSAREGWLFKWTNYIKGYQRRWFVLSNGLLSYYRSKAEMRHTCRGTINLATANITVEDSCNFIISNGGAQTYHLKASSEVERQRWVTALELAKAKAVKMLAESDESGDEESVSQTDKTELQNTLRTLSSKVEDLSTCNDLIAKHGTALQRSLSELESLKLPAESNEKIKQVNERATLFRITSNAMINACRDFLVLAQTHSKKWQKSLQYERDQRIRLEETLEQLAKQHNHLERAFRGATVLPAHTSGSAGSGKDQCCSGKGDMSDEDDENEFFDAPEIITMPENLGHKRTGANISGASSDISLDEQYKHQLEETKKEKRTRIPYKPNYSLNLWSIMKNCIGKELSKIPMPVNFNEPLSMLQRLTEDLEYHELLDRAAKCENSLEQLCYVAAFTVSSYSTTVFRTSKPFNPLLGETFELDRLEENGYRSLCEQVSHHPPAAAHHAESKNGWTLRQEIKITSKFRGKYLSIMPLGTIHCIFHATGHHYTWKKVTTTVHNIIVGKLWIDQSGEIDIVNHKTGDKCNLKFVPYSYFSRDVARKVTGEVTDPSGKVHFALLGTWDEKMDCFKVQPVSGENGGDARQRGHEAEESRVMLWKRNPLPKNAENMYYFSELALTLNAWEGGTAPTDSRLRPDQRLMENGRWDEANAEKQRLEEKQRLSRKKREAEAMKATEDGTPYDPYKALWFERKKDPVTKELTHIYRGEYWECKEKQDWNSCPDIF
Method in brief: (§1)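 His-tagged (C-terminal V5-His) rabbit OSBP or mutant expressed in Sf21 cells by baculovirus, purified and kept in Tris-HCl pH 7.4/250 mM NaCl. 12 pmol protein incubated with [3H]25OH in 10 mM HEPES pH 7.4, 100 mM KCl, 2% polyvinyl alcohol at 4°C, 16 h. Charcoal-dextran added for 30 min, then spun 10,000 × g, 10 min. Supernatant bound sterol counted by scintillation. Specific binding is total minus binding with 40-fold excess unlabeled 25OH.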

SM synthesis = test: 25OH-activated SM synthesis; assay type: cell-based, CHO cells; conditions: 25OH 6 μM, 6 h
Method in brief: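 OSBP-deficient CHO cells (stable lentiviral shOSBP) grown in DMEM with 5% fetal calf serum, transiently transfected for 48 h (Lipofectamine 2000) with OSBP constructs carrying three silent shRNA-resistant mutations. Cells then treated with 25OH (6 μM) or solvent control for 6 h. SM and ceramide synthesis measured by [3H]serine incorporation. Mean and SEM of three experiments.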

OSBP-S5E = target: T2, OSBP-S5E (Oryctolagus cuniculus, UniProt P16258, S381E/S384E/S387E/S388E/S391E); test: Specific binding of [3H]25OH by purified OSBP-S5E; parameters: species or system rabbit
T2 sequence (P16258 1-809 S381E/S384E/S387E/S388E/S391E): T1 sequence (P16258 1-809 S381A) with A381E, S384E, S387E, S388E, S391E
Method in brief: as §1

OSBP [1] = target: T3, OSBP (Oryctolagus cuniculus, UniProt P16258); test: Specific binding of [3H]25OH by purified OSBP; parameters: species or system rabbit
T3 sequence (P16258 1-809): T1 sequence (P16258 1-809 S381A) with A381S
Method in brief: as §1

OSBP-S3E = target: T4, OSBP-S3E (Oryctolagus cuniculus, UniProt P16258, S381E/S384E/S387E); test: Specific binding of [3H]25OH by purified OSBP-S3E; parameters: species or system rabbit
T4 sequence (P16258 2-809 S381E/S384E/S387E limits assumed): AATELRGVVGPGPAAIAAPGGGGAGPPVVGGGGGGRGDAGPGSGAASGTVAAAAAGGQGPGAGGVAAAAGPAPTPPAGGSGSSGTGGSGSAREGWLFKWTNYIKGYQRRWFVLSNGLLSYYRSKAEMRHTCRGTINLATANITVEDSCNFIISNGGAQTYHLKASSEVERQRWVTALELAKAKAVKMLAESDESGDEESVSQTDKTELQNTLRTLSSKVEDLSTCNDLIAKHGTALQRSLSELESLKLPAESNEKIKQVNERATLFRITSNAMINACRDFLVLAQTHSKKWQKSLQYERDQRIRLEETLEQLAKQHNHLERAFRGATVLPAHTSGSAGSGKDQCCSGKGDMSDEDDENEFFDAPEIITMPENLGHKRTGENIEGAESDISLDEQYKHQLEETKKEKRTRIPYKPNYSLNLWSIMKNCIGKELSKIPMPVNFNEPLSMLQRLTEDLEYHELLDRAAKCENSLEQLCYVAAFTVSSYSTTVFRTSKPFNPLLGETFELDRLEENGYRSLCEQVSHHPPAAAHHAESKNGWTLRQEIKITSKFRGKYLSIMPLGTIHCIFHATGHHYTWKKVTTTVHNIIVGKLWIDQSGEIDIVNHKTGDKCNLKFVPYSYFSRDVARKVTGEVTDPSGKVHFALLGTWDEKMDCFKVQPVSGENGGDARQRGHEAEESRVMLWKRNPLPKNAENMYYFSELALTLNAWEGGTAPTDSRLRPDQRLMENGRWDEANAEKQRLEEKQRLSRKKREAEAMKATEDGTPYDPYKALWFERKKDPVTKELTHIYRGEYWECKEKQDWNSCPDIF
Method in brief: as §1

OSBP [2] = target: T3, OSBP; test: Direct extraction of radiolabeled PI or PI; assay type: binding, rabbit; conditions: OSBP 50 pmol; liposomes with 0.5 mol% [32P]PI(4)P; compared with [3H]PI
[3] = [3H]25OH, 12 pmol protein, 4°C, 16 h

C[C@H](CCCC(C)(C)O)[C@H]1CC[C@H]2[C@@H]3CC=C4C[C@@H](O)CC[C@]4(C)[C@H]3CC[C@]12C [25OH, 25-hydroxycholesterol]
Kd (OSBP-S381A): 51 ± 12 nM
Bmax (OSBP-S381A; [3]): 0.68 ± 0.11
activation of SM synthesis (SM synthesis; deficient CHO cells expressing S381A/S3A, S5E/S3D or S5E/S3A double mutants): 2.5 fold
activation of SM synthesis (SM synthesis; deficient CHO cells expressing wild-type OSBP): 2.5 fold
Kd (OSBP-S5E): 35 ± 9 nM
binding capacity (Bmax) (OSBP-S5E; [3]): 2.0 ± 0.26
Kd (OSBP [1]): 28 ± 5 nM
Bmax (OSBP [1]; [3]): 0.63 ± 0.05
Kd (OSBP-S3E): 58 ± 14 nM
Bmax (OSBP-S3E; [3]): 0.49 ± 0.15

phosphatidylinositol 4-phosphate [PI(4)P]
extraction from liposomes into supernatant (OSBP [2]): extracted significantly more
